Screening data (PubChem)
EP2 modulator: EP2 receptor (human) modulation. P43116. EP2-expressing cells, cAMP HTRF FRET, PGE2 co-stimulation. induction, % at 25 µM. 0.83% of 260,000 active;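 active = compounds whose cAMP rise, as percent of the full-agonist control response, exceeds 60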;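 note: rat C6 glioma line stably carrying human EP2 under a CMV promoter; the protocol text gives 20 µM as final concentration; 100% = response of wells given 1 µM PGE2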
Target sequence (P43116 whole entry, looked up): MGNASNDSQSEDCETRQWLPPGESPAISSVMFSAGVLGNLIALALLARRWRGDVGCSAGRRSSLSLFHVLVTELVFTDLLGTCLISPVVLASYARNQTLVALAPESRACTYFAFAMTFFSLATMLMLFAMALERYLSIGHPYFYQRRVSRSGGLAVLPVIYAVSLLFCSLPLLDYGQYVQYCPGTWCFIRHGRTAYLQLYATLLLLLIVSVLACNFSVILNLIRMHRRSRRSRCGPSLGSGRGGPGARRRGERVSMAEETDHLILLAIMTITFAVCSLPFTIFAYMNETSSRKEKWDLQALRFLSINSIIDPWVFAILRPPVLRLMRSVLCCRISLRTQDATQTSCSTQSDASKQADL
MT stabilizer: stabilizes microtubules in HeLa cells | HeLa tubulin immunostaining HCS, 24 h; share of cells brighter than vehicle mean+2SD | % tubulin-high responders, % at 10 µM | 0.83% of 200,000 active;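 active = plate Z-score above 3 for both tubulin-high and condensed-nucleus cell shares, with cell loss under 80%, at 10 µM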;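 note: anti alpha tubulin signal scored within the nucleus-defined area of each cell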
bCat nuc transl: alters nuclear translocation of beta-catenin in HeLa cells; immunofluorescence imaging; 0.3% of 190,000 active; nuclear translocation activity, % at 5 µM;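 active = nuclear translocation activity above 50% at 5 µM, with a well cell count of 50 or more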;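 note: per-cell ratio of nuclear to cytoplasmic median beta-catenin stain intensity; plate controls were DMSO negative control for no effect and GSK-3 inhibitor IX positive control for full effect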
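Assay system: human HeLa cells, native beta-catenin; doses: 5 µM primary, 0.02–20 µM confirmation; incubation: compound treatment 24 h, 37°C, 5% CO2; technique: fluorescence imaging of beta-catenin antibody stain plus DAPI; measure: % activation, nuclear-to-cytoplasmic median beta-catenin signal ratio per cell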
Efa HMGR inh: inhibitors of class II HMG-CoA reductase from Enterococcus faecalis; purified E. faecalis HMGR, NADPH absorbance 340 nm kinetic; inhibition, % at 10 µM; 0.41% of 190,000 active; AID 1066;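 active = inhibition above a set limit, the median over all tested compounds plus 3 SD, cut at about 9.5% in these data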;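 note: enzyme runs in reverse so mevalonate oxidation gives rising NADPH absorbance; 0% = complete reaction with DMSO and 100% = background rate lacking mevalonate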
Tb hexokinase: T. brucei hexokinase 1 inhibition; inhibition, % at 10 µM; 0.11% of 220,000 active; recombinant TbHK1, G6PDH-coupled NADH A340;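 active = inhibition of 50% or more in the single-dose primary screen; inactive = inhibition below 50%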
EP2 antag: EP2 receptor (human) inhibition | C6 glioma cells expressing human EP2, cAMP TR-FRET; cells stimulated with saturating PGE2 | inhibition, % at 25 µM | 0.52% of 260,000 active | AID 1422;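 active = percent inhibition above 40 after rounding to a whole number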;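 note: rat C6 glioma host cells with rolipram phosphodiesterase inhibitor present; the protocol text gives 20 µM as final concentration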
EP2 confirm: EP2 receptor cAMP induction, counter-screens negative. calls only at 20 µM (by protocol). 47% of 1,300 active. C6 glioma EP2 cells, cAMP HTRF induction; plus low (about EC15) PGE2 agonist. shares compounds with EP2 modulator;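 active = cAMP induction above 50% in the main assay while under 30% in all four parallel counter assays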;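 note: rat C6 glioma cells stably expressing human EP2 receptor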
Starred values were filed as active, the others as inactive; i = inactive; . = no result shown; + = active, no number; ! = a repeat was not active. Most compounds without a hit are left out; they make up all but 2.4% or so of the library.

SMILES	EP2 modulator	MT stabilizer	bCat nuc transl	Efa HMGR inh	Tb hexokinase	EP2 antag	others
Cn1ccnc1C1(O)CC2CCC(C1)N2CC(=O)Nc1ccc(F)cc1 (stereo not drawn)	-19	.	.	.	.	.
CC[C@]12C=CCN3CC[C@@]4(c5ccc(OC)cc5N(C)C4[C@@](O)(C(=O)OC)[C@@H]1OC(C)=O)[C@@H]32 (stereo partly drawn)	17	.	.	.	.	14
COc1cc(OC)c(OC)cc1CNCCc1ccc(OC)c(OC)c1	67*	4	.	-1	8	8	EP2 confirm=i
CC(C)[C@]1(O)[C@@H](OC(=O)c2ccc[nH]2)[C@@]2(O)[C@@]3(C)C[C@]4(O)O[C@@]5([C@H](O)[C@@H](C)CC[C@@]35O)[C@@]2(O)[C@@]41C	6	.	.	.	.	51*
Cc1[nH]c2ccc(F)cc2c1CC(=O)N(CCN(C)C)Cc1cccnc1	-1	.	.	.	.	2
C=CCc1cc(C=C2C(=O)N(C)C(=O)N(C)C2=O)cc(OCC)c1OCc1ccccc1	88*	3	3	-4	6	5	EP2 confirm=i
CC1=NN(c2ccccc2)C(=O)[C@H]1N=Nc1ccc([As](=O)(O)O)c(O)c1	46	.	.	.	.	43*
CC(C)CCNC(=O)c1c(N)n(CC2CCCO2)c2nc3ccccc3nc12 (stereo not drawn)	69*	2	.	-9	-28	4	EP2 confirm=+
O=C(c1cn(Cc2ccccc2)c2ccccc12)C1CC1	65*	2	0	-3	-3	12	EP2 confirm=i
COc1ccc(OCC(=O)N2CCN(Cc3cc(OC)c(OC)cc3OC)CC2)cc1	4	.	.	.	.	7
CCCC(=O)N(C)C1=Nc2ccc(Cl)cc2C(c2ccccc2)=[N+]([O-])C1	9	.	0	.	-21	4
C[C@H](N)[C@H](O)c1ccc(O)c(O)c1	74*	.	.	.	.	8	EP2 confirm=i
Cc1ccc(C2=CCN(CC(=O)N(C)C3CCCCC3)CC2)o1	-23	.	.	.	.	.
COCCc1ncc(CN2C3CCC2CC(O)(c2ccc(F)cc2)C3)cn1 (stereo not drawn)	-132	.	.	.	.	2
CC(C)(C)c1cc(CCC(=O)O)cc(C(C)(C)C)c1O (tested in a mixture with another compound)	12	.	.	.	.	6
CN(CCC(=O)O)C1=Nc2ccc(Cl)cc2C(c2ccccc2)=[N+]([O-])C1	14	.	.	.	.	50*
c1ccc(C[N+]23CN4CN(CN(C4)C2)C3)cc1	13	.	.	.	.	6
Cc1ccc(S(=O)ON2CCC(C(=O)O)(c3ccccc3)CC2)cc1 (stereo not drawn)	20	.	.	.	.	45*
CN(C)CCN(C(=O)Cc1ccc2c(c1)OCCO2)C1CCCC1	-17	.	.	.	.	1
NC(Cc1ccccc1)c1ccc2c(c1)OCCO2 (stereo not drawn)	-69	.	.	.	.	11
CCOCc1cc(CN2C3CCC2CC(O)(c2ccccc2F)C3)ccc1OC (stereo not drawn)	-34	.	.	.	.	10
C[C@@H]1[C@H]2C=C[C@@H]1[C@H](c1c3ccc(=O)c(O)c-3oc3c(O)c(O)ccc13)[C@@H]2C(=O)O	-10	.	.	.	.	45*
CCC(=O)c1cn(Cc2ccccc2)c2ccccc12	40	2	-1	1	-6	8
COc1nc(C)c(CC(=O)N(CCN(C)C)C2CCCC2)c(OC)n1	-7	.	.	.	.	14
CN(C/N=C(\N)N[N+](=O)[O-])S(=O)(=O)c1ccccc1	-3	3	0	-5	8	3
SMILES	EP2 modulator	MT stabilizer	bCat nuc transl	Efa HMGR inh	Tb hexokinase	EP2 antag	others
CN1CCN(C2CC3(C)C(CCC4C3CCC3(C)C(O)C(N5CCN(C)CC5)CC43)CC2O)CC1 (stereo not drawn)	-36	.	.	.	.	4
NC(=NCCC[C@H](N)C(=O)O)N[N+](=O)[O-]	86*!	.	.	.	.	12	EP2 confirm=i
Cn1cccc1/C=C1\C(=O)NC(=O)N(Cc2ccccc2)C1=O	-12	.	74*	.	-1	7
CC(C)c1nccn1Cc1ccc(Cl)cc1Cl	106*	.	.	.	.	-2	EP2 confirm=i
Cc1ccc(N2C(=O)NC(=O)C(CCc3ccccn3)(Cc3cccc(Cl)c3Cl)C2=O)cc1 (stereo not drawn)	3	4	-1	1	-1	6
Clc1ccccc1C1NCc2ccccc2-n2cccc21 (stereo not drawn)	68*	2	-2	-1	-6	7	EP2 confirm=+
C[N+]1(C)C2CC(OC(=O)[C@@H](CO)c3ccccc3)CC1C1OC12 (stereo partly drawn)	19	.	.	.	.	5
COc1cc2ccccc2cc1C(=O)Nc1ccc(Cc2ccncc2)cc1	-47	50*	3	-5	5	10
O=C(Nc1ccccc1)c1c(O)c2c(n(Cc3ccco3)c1=O)CCCC2	65*	.	1	.	-16	4
O=C(CN1C(=O)CN=C(c2ccc(Cl)cc2)c2c1sc1c2CCCC1)NCc1ccco1	-33	.	.	.	.	27
CC(=O)c1ccc(-c2ccccc2)cc1	10	4	0	-5	2	10
COC[C@H]1OC(=O)c2coc3c2[C@@]1(C)C1=C(C3=O)C2CCC(=O)[C@@]2(C)C[C@H]1OC(C)=O (stereo partly drawn)	50	.	.	.	.	15	EP2 confirm=i
CN(C(=O)CNC(=O)OCc1ccccc1)c1ccc(Br)cc1C(=O)c1ccccc1Cl	35	6	67*	-1	-3	11
CCC(C)N1CCN(Cc2cc(OC)c(OC)cc2OC)CC1 (stereo not drawn)	-47	.	.	.	.	9
COc1cc(C2C(C#N)=C(N)Oc3n[nH]c(C)c32)cc(Cl)c1O (stereo not drawn)	-9	.	.	.	.	7
COc1ccc(CCNCc2ccncc2)cc1OC	18	2	2	-2	-8	7
CC1CCC(NCC(O)c2ccccc2)CC1 (stereo not drawn)	-6	3	.	0	2	13
Cc1[nH]c2ccccc2c1C1N2CC3(C)CN1CC(C)(C2)C3 (stereo not drawn)	-42	.	.	.	.	9
Cn1c(O)c(C=Nc2ccccc2Sc2ccccc2)c(=O)n(C)c1=O	61*	3	-3	3	6	6
CN1CCC23CCCC[C@H]2C1Cc1ccc(O)cc13 (stereo partly drawn)	19	.	.	.	.	12
COc1cccc(C2(O)CCN(CCNC(=O)c3c(C)noc3C)CC2)c1	-9	.	.	.	.	7
COc1cc(CN2C3CCC2CC(O)(c2nccn2C)C3)ccc1OC(C)C (stereo not drawn)	-29	.	.	.	.	9
CCOP(=S)(OCC)Oc1nc(Cl)c(Cl)cc1Cl	68*	.	.	.	.	7	EP2 confirm=+
NCCc1ccc(O)cc1	-8	3	1	1	1	12
